Source: PubChem (The Scripps Research Institute Molecular Screening Center)
TAAR1 agonist = human TAAR1 agonism; Q96RJ0; 360,000 compounds, 0.99% hits; CHO RD-HGA16 TAAR1, Fluo-8 calcium fluorescence; vehicle wells 0%, saturating PEA agonist 100%; AID 624467; activation, % at 3 µM;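 active = activation above the mean activation of all test compounds in the run plus 3 SD, cut at about 38% in these data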
Target sequence (Q96RJ0 whole entry, looked up): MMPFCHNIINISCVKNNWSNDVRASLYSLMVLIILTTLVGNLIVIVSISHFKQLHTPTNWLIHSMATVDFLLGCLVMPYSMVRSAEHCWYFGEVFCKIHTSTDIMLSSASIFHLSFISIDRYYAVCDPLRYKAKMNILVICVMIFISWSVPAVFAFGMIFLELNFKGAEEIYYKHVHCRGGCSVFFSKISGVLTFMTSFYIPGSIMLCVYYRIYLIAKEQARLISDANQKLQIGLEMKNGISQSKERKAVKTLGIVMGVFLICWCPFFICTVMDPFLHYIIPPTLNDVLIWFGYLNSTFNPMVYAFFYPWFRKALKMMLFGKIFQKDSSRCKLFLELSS
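Assay system: CHO-derived RD-HGA16 cells with stable Gα16 and human TAAR1; timing: 17-24 h seeding, 75 min 37 °C dye, 30 min RT; read-out: % activation from peak over basal fluorescence ratio, DMSO-to-PEA scaled; measured by: kinetic Fluo-8 calcium fluorescence; benchmarks: low control DMSO, high control PEA (EC100); doses: 3 µM single concentration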
OX1R antag-1 = antagonists of human orexin 1 receptor. O43613. CHO/OX1R cells, Fluo-8 calcium fluorescence, orexin A. inhibition, % at 5 µM. 330,000 compounds, 0.43% hits;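 active = inhibition above its plate's threshold, mean inhibition of all tested compounds on the plate plus 3 SD, cut at about 37% in these data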
Target sequence (O43613 whole entry, looked up): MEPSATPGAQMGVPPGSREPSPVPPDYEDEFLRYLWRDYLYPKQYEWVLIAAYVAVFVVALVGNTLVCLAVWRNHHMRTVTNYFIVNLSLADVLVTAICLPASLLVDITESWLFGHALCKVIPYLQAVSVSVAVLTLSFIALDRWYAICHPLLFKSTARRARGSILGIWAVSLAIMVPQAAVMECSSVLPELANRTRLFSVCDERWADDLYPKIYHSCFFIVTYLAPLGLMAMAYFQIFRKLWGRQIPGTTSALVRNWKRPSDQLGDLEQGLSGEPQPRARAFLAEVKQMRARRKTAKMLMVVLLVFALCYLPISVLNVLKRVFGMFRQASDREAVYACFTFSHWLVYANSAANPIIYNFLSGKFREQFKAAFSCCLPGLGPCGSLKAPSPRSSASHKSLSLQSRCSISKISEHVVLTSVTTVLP
GPR7 antagonist = human neuropeptides B/W receptor 1 antagonism; GPR7-expressing cells, fluorescence antagonist assay; 290,000 compounds, 1.1% hits; P48145; inhibition, % at 4.4 µM; in the data active = inhibition above about 16%, passing the limit was not always enough;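 note: cells stimulated with the agonist NPW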
CHO parental Ca = counter-screen: ATP calcium response change in parental CHO cells | parental CHO-K1, ATP-induced calcium, Fluo-8 fluorescence | inhibition, % at 5.6 µM | 330,000 compounds, 0.63% hits;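 active = inhibition above that plate's mean sample inhibition plus 3 SD, cut at about 26% in these data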
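Test system: untransfected parental CHO cell line. Compound: one dose, 5.6 µM nominal. Detection: intracellular calcium via Fluo-8 no-wash fluorescent dye. Measure: % inhibition. Benchmarks: ATP-challenged DMSO wells low, unchallenged DMSO wells high.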
TAAR1 antag = human TAAR1 antagonism. CHO RD-HGA16 TAAR1, Fluo-8 calcium fluorescence, antagonist. 360,000 compounds, 1.5% hits. inhibition, % at 3 µM. AID 624466. Q96RJ0;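 active = inhibition above a per-plate cutoff, the mean inhibition of test compounds on that plate plus 3 SD, cut at about 49% in these data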
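Assay system: RD-HGA16 CHO cells with stable hTAAR1 and Gα16 / Reagent: EC80 β-phenethylamine stimulus / Doses: 3 µM, single point / Timing: dye loading 75 min at 37 °C, then 30 min room temperature / Measured by: Fluo-8 intracellular calcium dye fluorescence, real-time kinetic reads / Controls: vehicle wells and EC80 agonist wells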
OX1R antag-2 = blocks the human orexin 1 receptor | OX1R-expressing cells, FRET antagonist read-out | O43613 | 330,000 compounds, 1.8% hits | AID 485270 | inhibition, % at 6.6 µM; in the data active = inhibition mostly above about 38%, no sharp cut-off; inactive = mostly below about 40%
TAAR1 ag confirm = human TAAR1 agonism, confirmed | shares compounds with TAAR1 agonist | CHO RD-HGA16 TAAR1, Fluo-8 calcium fluorescence; scaled: DMSO 0%, maximal phenethylamine 100% | activation, % at 3 µM | 2,400 compounds, 82% hits;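 active = activation above a cutoff set at the run's mean compound activation plus 3 SD, cut at about 39% in these data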
Ga16 ag counter = counter-screen for TAAR1 agonists: nonselective agonists in parental cells | CHO-Ga16 parental, Fluo-8 calcium fluorescence; normalized to maximal ATP response, DMSO zero | AID 651787 | shares compounds with TAAR1 agonist | activation, % at 3 µM | 2,400 compounds, 50% hits;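 active = activation above the run cutoff, the mean activation over all tested wells plus 3 SD, cut at about 12% in these data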
TAAR1 desens = TAAR1 response desensitization, agonist counter-screen. shares compounds with TAAR1 agonist. CHO RD-HGA16 hTAAR1, Fluo-8 calcium, beta-PEA response inhibition. inhibition, % at 3 µM. 2,400 compounds, 46% hits. AID 651951;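 active = inhibition above the run cutoff, the mean inhibition of all test compounds plus 3 SD, cut at about 49% in these data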;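 note: beta-PEA stimulus applied at its EC80; loss of beta-PEA calcium signal after compound pretreatment read as receptor desensitization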
Ga16 antag count = nonselective Ga16 antagonist in TAAR1 agonist counter-screen; inhibition, % at 3 µM; CHO-Ga16 ATP-induced calcium, Fluo-8 fluorescence; shares compounds with TAAR1 agonist; 2,400 compounds, 39% hits;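 active = inhibition above the plate's mean compound inhibition plus 3 SD, computed per plate, cut at about 22% in these data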
Hits are given with their value; n = inactive; x = no result given. Hits are enriched below; roughly 4.6% of the tested compounds scored in any of these assays.

SMILES	TAAR1 agonist	OX1R antag-1	GPR7 antagonist	CHO parental Ca	TAAR1 antag	OX1R antag-2	TAAR1 ag confirm	Ga16 ag counter	TAAR1 desens	Ga16 antag count
CCn1c(=O)c(C(=O)Nc2ncccc2C)c(O)c2ccccc21	58.9	n	n	n	n	n	n	12.1	n	n
Cn1c(=O)c2cc(NC(=O)NCCc3ccccc3)ccc2n1Cc1cccc(C(F)(F)F)c1	n	x	x	x	n	x	x	x	x	x
O=C(CCn1c(=S)oc2ccccc21)Nc1ccccc1Br	n	n	n	n	n	n	x	x	x	x
Clc1cccc(Cl)c1CSc1nnc(-c2ccncc2)s1	117	n	n	n	79	n	128	117	100	75
Fc1ccc(C(c2nnnn2Cc2ccccc2)N2CCSCC2)cc1 (centres undefined)	n	n	n	n	n	n	x	x	x	x
CCn1c(=O)c(C(=O)NNC(=O)c2ccccc2F)c(O)c2ccccc21	101.6	n	n	n	51.9	n	98.9	88.6	56.1	59.9
CCN(CC)CCNC(=O)c1ccc(NC(=O)c2cccc(S(=O)(=O)N3CCc4ccccc43)c2)cc1	60	x	x	x	n	x	60	n	n	n
CCCCCCn1c(=O)[nH]c2nc3cc(N)ccc3nc2c1=O	118.3	75.3	n	51.4	56.6	n	95.2	96.2	67.7	66.5
Cn1c(C(=O)Nc2ccc3c(c2)OCO3)cc2c(=O)n(C)c3ccccc3c21	n	n	n	n	n	n	x	x	x	x
O=C(Nc1cccc(N2C(=O)C=CC2=O)c1)c1cccs1	56.7	n	x	n	n	n	n	18.9	n	21.6
O=C(Cn1sc2ccccc2c1=O)Nc1ccc(Cl)cc1	55	x	x	x	n	x	55	30	n	29
Cc1cc(Br)cn2c(Cc3ccccc3)c(-c3cccc(Br)c3)nc12	n	x	x	x	n	x	x	x	x	x
CC(=O)c1ccc(S(=O)(=O)NCC2CCN(C(=O)C(=O)c3cc4ccccc4o3)CC2)cc1	n	x	x	x	n	x	x	x	x	x
O=C(CSc1nc2[nH]ncc2c(=O)[nH]1)NCCc1ccccc1	57	n	n	n	n	n	n	n	n	n
O=C(O)c1ccc(-c2nc(-c3ccccc3Cl)cs2)cc1	49.3	n	n	n	n	n	n	19.4	n	n
Cc1ccc(NC(=O)c2ccc3nsnc3c2)c(Cl)c1	57.1	n	n	n	n	n	n	n	n	n
CN1CCC(=C(c2ccccc2)c2ccc(Br)cc2)CC1	54	n	x	n	n	n	63	34	n	n
O=C(CN(Cc1ccccc1)C(=O)c1csnn1)NCCc1ccccc1	75	n	n	n	n	n	68	n	n	n
O=C(COC(=O)Cn1cnc2ccccc2c1=O)Nc1ccc(Cl)cc1	49	n	n	n	n	n	66	n	n	n
O=C(NCCN1CCOCC1)c1ccc(Cl)c([N+](=O)[O-])c1	n	n	n	n	n	n	x	x	x	x
CCCCC(=O)OCC(=O)Nc1ccc(SC(F)F)cc1	n	n	n	n	n	n	x	x	x	x
NC(N)=N/N=C/c1ccc(OCc2ccccc2Cl)cc1	49.8	n	n	n	n	n	86.7	54.6	70.5	60.6
FC(F)Sc1ccc(NC(=S)N2CCN(c3ccccn3)CC2)cc1	n	x	n	x	n	x	x	x	x	x
C[C@H]1[C@H](c2ccccc2)Oc2cccc(NCCc3ccccc3)c2S(=O)(=O)N1Cc1ccc(F)cc1	78.9	x	x	x	n	x	70.2	n	n	n
CCOC(=O)c1cc(C)n(CCc2ccccc2)c1C	51	n	n	n	n	n	64	n	n	n
SMILES	TAAR1 agonist	OX1R antag-1	GPR7 antagonist	CHO parental Ca	TAAR1 antag	OX1R antag-2	TAAR1 ag confirm	Ga16 ag counter	TAAR1 desens	Ga16 antag count
COc1ccccc1CCn1cnc(-c2ccccc2OC)c1C(C)C	52	x	x	x	n	x	79	n	60	n
O=C1c2ccccc2NC(c2cc(Cl)cc(Cl)c2O)N1CCc1ccccn1 (centres undefined)	n	x	x	x	n	x	x	x	x	x
O=c1[nH]nc(Cc2ccc(Cl)cc2)c2ccccc12	n	n	n	n	n	n	x	x	x	x
COc1ccc(/C=C2\SC(=O)N(CC(=O)Nc3cccnc3)C2=O)cc1OC	n	n	n	n	n	n	x	x	x	x
Cc1cccc(C)c1NC(=O)C1(C)CN(S(C)(=O)=O)CC(=O)N1CC(F)(F)F (centres undefined)	n	x	x	x	n	x	x	x	x	x
CCCCc1c(-c2ccccc2OC)ncn1CCc1ccccc1Cl	64.2	x	x	x	89.1	x	74.4	n	75.3	35.7
CN(C)c1cc(Nc2ccc(O)cc2)c([N+](=O)[O-])c2nonc12	n	n	n	n	n	n	x	x	x	x
COc1ccc(NC(=O)CSc2ccccc2)c([N+](=O)[O-])c1	n	n	n	n	n	n	x	x	x	x
COc1ccc2c(c1)c(C(=O)CN1CCc3ccccc3C1)c(C)n2C	69.0	n	n	n	n	n	86.0	n	n	n
CC(=NCCc1ccccc1)C1=C(O)CSC1=O	93	n	n	n	75	n	84	n	56	n
COc1cccc(/C=N/Nc2snc(SC)c2C#N)c1O	75.1	n	n	n	60.1	60.0	69.3	52.3	82.5	43.7
Cc1ccc(S(=O)(=O)Cc2ccc(C(=O)N3CCc4ccccc4C3)o2)cc1	69	n	n	n	64	n	48	n	n	n
CCN(CC)C(=O)c1ccccc1NC(=O)c1ccccc1	n	n	n	n	n	n	x	x	x	x
Cc1cc(C)nc(N2CCCC(C(=O)NCCc3ccccc3F)C2)n1 (centres undefined)	44.7	n	n	n	n	n	75.7	n	n	n
